The results in this text go back to ChEMBL document CHEMBL1155278, “3,4-Diaryl-isoxazoles and -imidazoles as potent dual inhibitors of p38alpha mitogen activated protein kinase and casein kinase 1delta” (J Med Chem, 2009).

Assay [1] has as its target Glycogen synthase kinase-3 beta (Homo sapiens) (UniProt P49841). Briefly: Inhibition of GSK3-beta assessed as residual activity at 0.1 uM by Cherenkov counting relative to control in presence of 5 uM ATP. An outline of the steps: (§1)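 Single-concentration screen at 0.1 µM across a panel of 76 protein kinases. Each kinase was run at an ATP concentration approximating its ATP Km. Results are % mean residual activity versus control assays without compound (n = 3 ± SD).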

Assay [2] in a line: Inhibition of VEGFR assessed as residual activity at 0.1 uM by Cherenkov counting relative to control in presence of 20 uM ATP. A digest of the protocol:
(§2)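 Single-concentration screen at 0.1 μM in a 76-kinase panel. ATP for each kinase was set near its Km for ATP. Residual activity is given as a percentage of control assays without compound, mean of n = 3 ± SD.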

Assay [3] has as its target T1, MAP kinase-activated protein kinase 5 (Homo sapiens) (UniProt Q8IW41).
T1 sequence (whole entry): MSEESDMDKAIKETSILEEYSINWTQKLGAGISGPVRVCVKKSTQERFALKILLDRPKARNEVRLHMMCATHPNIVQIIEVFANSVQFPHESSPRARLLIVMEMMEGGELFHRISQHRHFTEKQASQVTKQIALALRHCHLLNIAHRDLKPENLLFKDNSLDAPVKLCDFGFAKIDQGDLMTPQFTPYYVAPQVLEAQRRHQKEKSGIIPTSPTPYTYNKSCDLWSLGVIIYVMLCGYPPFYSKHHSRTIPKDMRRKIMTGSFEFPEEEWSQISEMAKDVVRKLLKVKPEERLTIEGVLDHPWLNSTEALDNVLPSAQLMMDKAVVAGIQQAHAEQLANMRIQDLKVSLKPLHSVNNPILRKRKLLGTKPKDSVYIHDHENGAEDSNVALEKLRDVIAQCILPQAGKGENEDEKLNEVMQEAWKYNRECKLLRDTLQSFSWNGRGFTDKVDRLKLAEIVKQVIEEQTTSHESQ
Briefly: Inhibition of PRAK assessed as residual activity at 0.1 uM by Cherenkov counting relative to control in presence of 20 uM ATP. An outline of the steps:
as §2

The target in assay [4] is RAC-alpha serine/threonine-protein kinase (Homo sapiens) (UniProt P31749). The assay can be described thus: Inhibition of PKBalpha assessed as residual activity at 0.1 uM by Cherenkov counting relative to control in presence of 5 uM ATP. An outline of the steps: as §2
Assay [5] concerns the target Ephrin type-A receptor 2 (Homo sapiens) (UniProt P29317). Briefly: Inhibition of EPHA2 assessed as residual activity at 0.1 uM by Cherenkov counting relative to control in presence of 50 uM ATP. A digest of the protocol:
as §1

For assay [6], the target named is Mitogen-activated protein kinase 1 (Homo sapiens) (UniProt P28482). The assay can be described thus: Inhibition of ERK2 assessed as residual activity at 0.1 uM by Cherenkov counting relative to control. An outline of the steps:
as §1

The target of assay [7] is Fibroblast growth factor receptor 1 (Homo sapiens) (UniProt P11362). The assay can be described thus: Inhibition of FGFR1 assessed as residual activity at 0.1 uM by Cherenkov counting relative to control in presence of 20 uM ATP. A digest of the protocol: as §1
Assay [8] concerns the target Ephrin type-B receptor 3 (Homo sapiens) (UniProt P54753). The assay can be described thus: Inhibition of EPHB3 assessed as residual activity at 0.1 uM by Cherenkov counting relative to control. A digest of the protocol: as §1
For assay [9], the target named is Ribosomal protein S6 kinase alpha-5 (Homo sapiens) (UniProt O75582). Briefly: Inhibition of MSK1 assessed as residual activity at 10 uM by Cherenkov counting relative to control in presence of 20 uM ATP.
Assay [10] deals with Aurora kinase C (Homo sapiens) (UniProt Q9UQB9). Briefly: Inhibition of Aurora C assessed as residual activity at 10 uM by Cherenkov counting relative to control. A digest of the protocol:
(§3)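 Single-point profiling at 10 µM in a panel of 78 protein kinases. Kinase activity is expressed as a percentage relative to control assays without compound.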

In assay [11] the target is Proto-oncogene tyrosine-protein kinase Src (Homo sapiens) (UniProt P12931). The assay can be described thus: Inhibition of Src assessed as residual activity at 10 uM by Cherenkov counting relative to control in presence of 50 uM ATP. A digest of the protocol: (§4)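 Single-concentration profiling at 10 μM in a 78-kinase panel. Kinase activity is expressed as a percentage of control assays run without compound.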

The target in assay [12] is T1, MAP kinase-activated protein kinase 5 (Homo sapiens). The assay can be described thus: Inhibition of PRAK assessed as residual activity at 10 uM by Cherenkov counting relative to control in presence of 20 uM ATP. An outline of the steps: as §4
Assay [13] has as its target T2, Eukaryotic elongation factor 2 kinase (Homo sapiens) (UniProt O00418).
T2 sequence (whole entry): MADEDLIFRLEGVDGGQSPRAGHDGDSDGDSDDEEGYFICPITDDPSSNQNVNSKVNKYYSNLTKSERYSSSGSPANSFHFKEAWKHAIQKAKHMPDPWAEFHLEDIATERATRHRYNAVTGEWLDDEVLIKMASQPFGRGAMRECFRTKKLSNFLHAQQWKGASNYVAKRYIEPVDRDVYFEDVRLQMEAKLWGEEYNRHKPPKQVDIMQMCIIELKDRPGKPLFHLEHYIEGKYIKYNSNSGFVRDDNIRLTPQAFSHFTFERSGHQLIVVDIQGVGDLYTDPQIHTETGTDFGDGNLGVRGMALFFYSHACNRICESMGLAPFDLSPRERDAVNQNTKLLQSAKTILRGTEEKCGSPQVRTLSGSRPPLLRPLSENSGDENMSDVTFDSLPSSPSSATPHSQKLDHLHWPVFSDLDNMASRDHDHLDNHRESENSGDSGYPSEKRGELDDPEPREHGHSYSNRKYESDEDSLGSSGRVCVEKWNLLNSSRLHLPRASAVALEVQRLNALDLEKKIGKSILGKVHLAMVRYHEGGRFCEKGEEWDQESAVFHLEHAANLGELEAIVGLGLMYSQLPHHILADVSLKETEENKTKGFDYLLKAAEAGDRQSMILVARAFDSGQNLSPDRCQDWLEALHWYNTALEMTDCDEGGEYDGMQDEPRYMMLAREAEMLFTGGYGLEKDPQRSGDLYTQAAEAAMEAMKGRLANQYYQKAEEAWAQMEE
The assay can be described thus: Inhibition of EF2K assessed as residual activity at 10 uM by Cherenkov counting relative to control in presence of 5 uM ATP. A digest of the protocol:
as §3

Sequence of RAC-alpha serine/threonine-protein kinase (Homo sapiens) (P31749 whole entry): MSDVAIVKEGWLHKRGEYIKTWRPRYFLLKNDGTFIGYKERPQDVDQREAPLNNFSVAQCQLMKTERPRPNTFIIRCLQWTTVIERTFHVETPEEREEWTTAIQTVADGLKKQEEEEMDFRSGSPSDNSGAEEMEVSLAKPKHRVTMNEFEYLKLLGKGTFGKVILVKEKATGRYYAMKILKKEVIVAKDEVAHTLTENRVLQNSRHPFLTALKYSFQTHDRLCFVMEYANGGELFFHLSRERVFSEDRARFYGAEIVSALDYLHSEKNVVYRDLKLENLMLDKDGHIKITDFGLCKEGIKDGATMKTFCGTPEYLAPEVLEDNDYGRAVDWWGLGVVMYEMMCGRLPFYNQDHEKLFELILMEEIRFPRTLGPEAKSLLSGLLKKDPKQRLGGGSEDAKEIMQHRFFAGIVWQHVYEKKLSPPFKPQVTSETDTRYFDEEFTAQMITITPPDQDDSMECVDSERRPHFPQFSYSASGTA
Sequence of Aurora kinase C (Homo sapiens) (Q9UQB9 whole entry): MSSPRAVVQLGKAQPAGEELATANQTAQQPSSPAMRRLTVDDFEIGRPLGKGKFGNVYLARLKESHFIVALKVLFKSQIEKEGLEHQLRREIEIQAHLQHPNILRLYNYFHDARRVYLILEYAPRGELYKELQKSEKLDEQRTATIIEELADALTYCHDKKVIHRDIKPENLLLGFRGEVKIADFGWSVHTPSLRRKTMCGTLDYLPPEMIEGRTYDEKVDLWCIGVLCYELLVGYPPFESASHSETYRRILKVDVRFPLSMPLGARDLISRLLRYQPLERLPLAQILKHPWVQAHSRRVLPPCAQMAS
Sequence of Ribosomal protein S6 kinase alpha-5 (Homo sapiens) (O75582 whole entry, looked up): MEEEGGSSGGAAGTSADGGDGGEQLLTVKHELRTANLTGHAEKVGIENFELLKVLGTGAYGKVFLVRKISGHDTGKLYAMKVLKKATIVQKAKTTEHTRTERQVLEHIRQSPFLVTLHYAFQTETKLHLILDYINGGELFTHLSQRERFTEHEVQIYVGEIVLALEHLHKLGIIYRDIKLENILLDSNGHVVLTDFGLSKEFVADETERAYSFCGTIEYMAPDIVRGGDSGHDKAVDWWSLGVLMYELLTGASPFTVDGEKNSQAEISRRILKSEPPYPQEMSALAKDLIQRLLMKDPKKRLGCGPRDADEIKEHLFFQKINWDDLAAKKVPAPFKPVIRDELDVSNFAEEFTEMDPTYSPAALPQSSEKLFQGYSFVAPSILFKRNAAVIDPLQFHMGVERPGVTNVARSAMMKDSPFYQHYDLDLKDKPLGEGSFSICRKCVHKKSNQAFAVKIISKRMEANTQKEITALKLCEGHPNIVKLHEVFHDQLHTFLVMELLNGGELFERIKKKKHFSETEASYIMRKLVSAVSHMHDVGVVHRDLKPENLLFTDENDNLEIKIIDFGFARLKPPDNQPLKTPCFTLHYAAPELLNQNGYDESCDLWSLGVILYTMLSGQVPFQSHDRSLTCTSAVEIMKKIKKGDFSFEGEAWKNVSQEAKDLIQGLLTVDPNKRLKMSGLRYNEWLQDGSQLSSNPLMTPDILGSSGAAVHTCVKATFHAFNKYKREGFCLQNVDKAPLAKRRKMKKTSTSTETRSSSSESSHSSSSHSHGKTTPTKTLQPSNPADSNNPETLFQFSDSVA
Sequence of Fibroblast growth factor receptor 1 (Homo sapiens) (P11362 22-822 limits assumed): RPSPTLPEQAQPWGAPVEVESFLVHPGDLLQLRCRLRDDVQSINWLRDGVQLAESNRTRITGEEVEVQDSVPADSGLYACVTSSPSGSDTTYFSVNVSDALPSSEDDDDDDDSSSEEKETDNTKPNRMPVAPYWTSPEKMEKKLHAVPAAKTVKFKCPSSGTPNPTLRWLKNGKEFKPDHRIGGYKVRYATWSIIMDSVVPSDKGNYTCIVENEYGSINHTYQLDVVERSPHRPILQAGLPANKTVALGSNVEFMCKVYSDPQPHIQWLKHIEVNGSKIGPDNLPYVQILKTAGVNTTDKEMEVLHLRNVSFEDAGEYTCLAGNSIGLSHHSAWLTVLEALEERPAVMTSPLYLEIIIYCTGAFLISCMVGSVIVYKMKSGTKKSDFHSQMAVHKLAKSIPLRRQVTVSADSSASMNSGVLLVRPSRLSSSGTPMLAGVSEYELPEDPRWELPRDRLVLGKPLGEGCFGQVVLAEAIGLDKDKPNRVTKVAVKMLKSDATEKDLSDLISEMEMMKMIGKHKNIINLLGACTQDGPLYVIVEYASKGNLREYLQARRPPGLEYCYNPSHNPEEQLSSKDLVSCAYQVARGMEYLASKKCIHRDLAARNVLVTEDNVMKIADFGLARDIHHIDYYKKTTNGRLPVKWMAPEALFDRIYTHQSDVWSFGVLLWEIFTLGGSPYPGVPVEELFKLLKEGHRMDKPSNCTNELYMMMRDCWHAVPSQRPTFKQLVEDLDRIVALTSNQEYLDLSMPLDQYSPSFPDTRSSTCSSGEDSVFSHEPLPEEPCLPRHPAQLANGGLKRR
Sequence of Mitogen-activated protein kinase 1 (Homo sapiens) (P28482 whole entry): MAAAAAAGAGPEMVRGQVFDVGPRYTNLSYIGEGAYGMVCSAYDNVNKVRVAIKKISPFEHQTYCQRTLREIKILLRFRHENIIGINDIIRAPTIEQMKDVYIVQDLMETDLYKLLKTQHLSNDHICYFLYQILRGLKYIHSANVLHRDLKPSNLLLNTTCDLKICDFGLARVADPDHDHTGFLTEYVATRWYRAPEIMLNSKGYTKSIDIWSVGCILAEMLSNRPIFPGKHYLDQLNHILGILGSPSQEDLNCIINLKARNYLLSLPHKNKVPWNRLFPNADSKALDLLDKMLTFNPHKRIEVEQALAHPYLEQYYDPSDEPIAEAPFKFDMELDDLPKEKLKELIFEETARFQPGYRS
Sequence of Proto-oncogene tyrosine-protein kinase Src (Homo sapiens) (P12931 2-536 limits assumed): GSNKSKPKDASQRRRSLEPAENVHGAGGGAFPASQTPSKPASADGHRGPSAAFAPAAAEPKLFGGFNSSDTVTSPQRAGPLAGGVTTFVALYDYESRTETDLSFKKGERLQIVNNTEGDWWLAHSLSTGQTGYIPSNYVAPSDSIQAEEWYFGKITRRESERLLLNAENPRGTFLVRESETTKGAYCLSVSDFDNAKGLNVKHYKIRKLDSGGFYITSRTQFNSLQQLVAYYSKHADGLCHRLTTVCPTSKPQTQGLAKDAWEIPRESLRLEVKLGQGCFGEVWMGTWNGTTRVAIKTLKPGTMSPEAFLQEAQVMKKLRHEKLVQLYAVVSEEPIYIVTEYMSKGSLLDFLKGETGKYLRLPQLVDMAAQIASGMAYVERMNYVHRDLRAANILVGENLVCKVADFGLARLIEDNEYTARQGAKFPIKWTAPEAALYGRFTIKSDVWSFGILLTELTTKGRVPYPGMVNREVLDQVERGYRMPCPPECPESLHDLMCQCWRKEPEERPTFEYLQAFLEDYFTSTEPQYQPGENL
Sequence of Ephrin type-A receptor 2 (Homo sapiens) (P29317 whole entry): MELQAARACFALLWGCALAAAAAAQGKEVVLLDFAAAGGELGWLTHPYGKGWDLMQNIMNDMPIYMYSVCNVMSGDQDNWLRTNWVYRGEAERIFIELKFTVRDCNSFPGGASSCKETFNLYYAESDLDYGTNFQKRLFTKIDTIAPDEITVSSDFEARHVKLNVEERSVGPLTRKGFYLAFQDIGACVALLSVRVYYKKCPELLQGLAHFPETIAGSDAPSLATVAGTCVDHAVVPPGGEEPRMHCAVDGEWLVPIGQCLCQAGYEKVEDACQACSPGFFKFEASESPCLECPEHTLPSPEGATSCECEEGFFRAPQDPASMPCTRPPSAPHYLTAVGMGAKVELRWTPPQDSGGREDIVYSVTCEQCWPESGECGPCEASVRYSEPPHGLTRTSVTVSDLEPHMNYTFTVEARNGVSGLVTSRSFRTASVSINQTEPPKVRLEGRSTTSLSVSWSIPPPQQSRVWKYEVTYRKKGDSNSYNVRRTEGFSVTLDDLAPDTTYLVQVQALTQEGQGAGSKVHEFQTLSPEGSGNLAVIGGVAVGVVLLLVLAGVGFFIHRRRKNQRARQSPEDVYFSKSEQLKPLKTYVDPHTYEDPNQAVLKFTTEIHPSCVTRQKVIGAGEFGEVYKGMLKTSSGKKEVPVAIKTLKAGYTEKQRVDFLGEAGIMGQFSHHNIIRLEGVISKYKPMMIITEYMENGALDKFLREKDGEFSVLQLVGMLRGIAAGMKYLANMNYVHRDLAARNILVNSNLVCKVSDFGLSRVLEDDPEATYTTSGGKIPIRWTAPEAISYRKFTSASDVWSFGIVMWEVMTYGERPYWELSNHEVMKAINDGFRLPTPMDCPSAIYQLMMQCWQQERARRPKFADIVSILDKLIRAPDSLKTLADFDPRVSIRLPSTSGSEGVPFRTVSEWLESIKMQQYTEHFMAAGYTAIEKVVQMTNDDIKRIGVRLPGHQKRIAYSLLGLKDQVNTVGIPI
Sequence of Glycogen synthase kinase-3 beta (Homo sapiens) (P49841 whole entry, looked up): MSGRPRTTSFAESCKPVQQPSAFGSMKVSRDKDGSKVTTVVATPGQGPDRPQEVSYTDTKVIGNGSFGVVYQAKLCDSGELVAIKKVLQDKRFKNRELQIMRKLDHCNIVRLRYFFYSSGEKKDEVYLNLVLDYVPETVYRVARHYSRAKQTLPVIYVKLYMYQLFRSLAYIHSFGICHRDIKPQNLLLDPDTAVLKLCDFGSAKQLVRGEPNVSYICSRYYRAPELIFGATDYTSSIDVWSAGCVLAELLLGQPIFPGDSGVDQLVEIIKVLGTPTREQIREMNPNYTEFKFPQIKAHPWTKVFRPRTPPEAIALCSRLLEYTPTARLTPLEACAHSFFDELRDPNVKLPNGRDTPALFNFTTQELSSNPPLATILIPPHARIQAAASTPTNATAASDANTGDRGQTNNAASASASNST

As for `COc1ccc(/C=C/C(=O)Nc2cc(-c3[nH]c(SC)nc3-c3ccc(F)cc3)ccn2)c(OC)c1`, the Activity in [1] amounted to 81%; in assay [2], 33%; in assay [3], 83%; in assay [4] it was 105%; in assay [5] it was 97%; in assay [6], 91%. The Activity in assay [7] came out at 50%; in assay [8] it was 94%.
For `CC(C)c1onc(-c2ccc(F)cc2)c1-c1ccncc1`, the Activity is 95% in [9]; 110% in assay [10]; 72% in assay [11]; 88% in assay [12]; 107% in assay [13].
For `CC(C)c1noc(-c2ccc(F)cc2)c1-c1ccncc1` the same measures were 113%, 35%, 90%, 98% and 107%.
As to `COc1ccc(/C=C/C(=O)Nc2cc(-c3[nH]c([S+](C)[O-])nc3-c3ccc(F)cc3)ccn2)c(OC)c1` (stereo unspecified), the Activity in [1] came to 101%; in assay [2] it was 46%; in assay [3] it was 101%; in assay [4] it was 105%; in assay [5], 95%; in [6], 93%. Moreover, the values for the Activity in [7] and in assay [8] were 50% and 95%, respectively.
